Results on three compounds are retold here after publication PMC11056977 (Journal of Medicinal Chemistry, 2024).

The test system of assay [1] is MCF7 cell-derived xenografts. The assay can be described thus: MCF7 cell-derived xenograft mouse model. It is filed as in vivo, BALB/c nude mice. Particulars: tumor samples, 25 mg/kg ip every 2 days. The gist of the method:
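Female BALB/c nude mice (4–6 weeks) implanted subcutaneously with 5 × 10^6 MCF7 cells in PBS, with estrogen (E2, 10–2 M) brushed on every 2 days. Randomized at ~50 mm3 tumor volume. Test peptide was given in normal saline, 25 mg/kg i.p., every 2 days. Tumor lysates (Tris-HCl pH 7.4, NaCl, EDTA, 1% Triton X-100) were immunoblotted after 10% SDS-PAGE.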

Assay [2] concerns MDA-MB-231 cell-derived xenografts. The assay can be described thus: MDA-MB-231 cell-derived xenograft mouse model. It is filed as in vivo, BALB/c nude mice. Particulars: tumor samples, 25 mg/kg ip every 2 days. The gist of the method: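 Female BALB/c nude mice (4–6 weeks) were implanted subcutaneously with 5 × 10^6 MDA-MB-231 cells in PBS and randomized at ~50 mm3. Peptide in normal saline was given at 25 mg/kg i.p. every 2 days. Tumours were analysed by RT-qPCR for c-Myc, N-myc and CCND1 (three biological repeats).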

Assay [3] relates to c-Myc, N-myc, CCND1 expression in MCF7 cells. Description: RT-qPCR and immunoblotting of BRD4/JMJD6 target genes, MCF7 cells. It is filed as cell-based. Particulars: 10 μM 6 h in cells; xenograft tumor samples; RT-qPCR. In general terms: Quantitative PCR measures a nucleic acid by following its amplification.
In assay [4] the test system is c-Myc, N-myc, CCND1 expression in MDA-MB-231 cells. The assay can be described thus: RT-qPCR and immunoblotting of BRD4/JMJD6 target genes, MDA-MB-231 cells. It is filed as cell-based. The note with it: 10 μM 6 h in cells; xenograft tumor samples; RT-qPCR.
The subject of assay [5] is tamoxifen-resistant MCF7 cells. The assay can be described thus: Cell proliferation and colony formation, tamoxifen-resistant MCF7. Type of assay: cell-based. Particulars: peptide inhibitors 10 μM, tamoxifen 3 μM, cell proliferation and colony formation assay. The gist of the method:
(§1)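 Resistant lines (MCF7 in DMEM; T47D in RPMI-1640; 10% FBS, 37 °C, 5% CO2) given peptide inhibitor 10 μM and tamoxifen 3 μM, alone or combined. Proliferation: 2 × 10^3 cells/well for the days indicated, then tetrazolium (CellTiter 96 Aqueous One) reagent for 1 h at 37 °C and absorbance at 490 nm. Colonies: 1 × 10^3 cells/well for 2 weeks, crystal violet stain dissolved in 10% acetic acid, read at 590 nm.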

Assay [6] concerns tamoxifen-resistant T47D cells. Description: Cell proliferation and colony formation, tamoxifen-resistant T47D. The note with it: peptide inhibitors 10 μM, tamoxifen 3 μM, cell proliferation and colony formation assay. It is filed as cell-based. In short, it runs like this: as §1
In the next assay the test system is BRD4. Description: Immunoblotting of BRD4 protein. Type of assay: cell-based. The note with it: MCF7 cells, MZ1 1 μM, 24 h, compared with TAT-PiET-PROTAC 10 μM. For orientation: In western blotting, separated proteins are transferred to a membrane and probed.

Ends that are not written are not given here.

As for “TAT-PiET-PROTAC: PROTAC-modified TAT-PiET: VHL ligand peptide joined by AHX to the C-terminus (YGRKKRRQRRRRNQKFKCGE; not fully specified (C-terminus))”, the “c-Myc, N-myc, and CCND1 mRNA and protein levels in MCF7 cell-derived xenografts” value in assay [1] is “significant decrease”. The “degradation of BRD4 and JMJD6 in MCF7 cell-derived xenografts” value in assay [1] (immunoblot) was “induced the degradation of BRD4 and JMJD6 in xenografts”. The “c-Myc, N-myc, and CCND1 mRNA and protein levels in MDA-MB-231 cell-derived xenografts” value in assay [2] is on record as “significant decrease”. Moreover, the “degradation of BRD4 and JMJD6 in MDA-MB-231 cell-derived xenografts” value in assay [2] (immunoblot) is “induced the degradation of BRD4 and JMJD6 in xenografts”. Further, in assay [3], the “mRNA levels of BRD4 or JMJD6, MCF7 (culture cells or xenografts)” value was “did not affect”. For the same compound, in assay [4], the “mRNA levels of BRD4 or JMJD6, MDA-MB-231 (culture cells or xenografts)” value is given as “did not affect”. In addition, the “resensitization of tamoxifen-resistant MCF7 cells to tamoxifen” value in assay [5] is given as “resensitized”. Besides, in assay [6], the “sensitivity of tamoxifen-resistant T47D cells to tamoxifen” value is on record as “became sensitive to tamoxifen”.

Regarding `Cc1ncsc1-c1ccc(CNC(=O)[C@@H]2C[C@@H](O)CN2C(=O)[C@@H](NC(=O)COCCOCCOCCNC(=O)C[C@@H]2N=C(c3ccc(Cl)cc3)c3c(sc(C)c3C)-n3c(C)nnc32)C(C)(C)C)cc1` [MZ1], in the assay with BRD4, the “degradation of full-length BRD4 protein” value is reported as “induced the degradation of full-length BRD4 protein as effectively as TAT-PiET-PROTAC (10 μM)”.

Turning to YGRKKRRQRRRRNQKFKCGE [TAT-PiET], the “c-Myc, N-myc, and CCND1 mRNA and protein levels in MCF7 cell-derived xenografts” value in assay [1] is on record as “significant decrease”. Also, the “c-Myc, N-myc, and CCND1 mRNA and protein levels in MDA-MB-231 cell-derived xenografts” value in assay [2] is listed as “significant decrease”. In assay [3], the “mRNA levels of BRD4 or JMJD6, MCF7 (culture cells or xenografts)” value is reported as “did not affect”. In addition, the “mRNA levels of BRD4 or JMJD6, MDA-MB-231 (culture cells or xenografts)” value in assay [4] was “did not affect”. For the same compound, the “resensitization of tamoxifen-resistant MCF7 cells to tamoxifen” value in assay [5] is “resensitized”. Also, the “sensitivity of tamoxifen-resistant T47D cells to tamoxifen” value in assay [6] was “became sensitive to tamoxifen”.
